Values after ≈ are worked out from the molar mass of the structure shown.
Key:
[1] = Toxicity against adherent human PBMC; assay type: cell-based
Procedure, shortened: (§1)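 PBMC from one healthy volunteer, isolated at room temperature, in RPMI 1640 + 10% FBS at 1 × 10^6 cells/mL; compounds tested in quintuplicate, 24 h. Non-adherent cells taken with supernatant, adherent cells recovered with trypsin–EDTA, each fraction pelleted (600g, 5 min) and read separately; IC50 per fraction.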

Vero = assay: Cytotoxicity against Vero cells; assay type: cell-based; conditions: Chlorocebus sabaeus
Procedure, shortened: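 Vero cells in DMEM with 10% FBS (1.5 × 10^5 cells/mL) grown 24 h at 36.5 °C, 5% CO2; medium renewed, compounds (DMSO stocks) added in triplicate at 100–0.390 µg/mL by two-fold serial dilution, 24 h. Cells trypsinized, trypan blue stained, 100 counted for % dead, corrected against untreated controls (2.5% DMSO); IC50 by probit; three independent experiments, mean ± SE.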

[2] = tested on: Mycobacterium tuberculosis; assay: Antimycobacterial activity against Mycobacterium tuberculosis H37Rv; assay type: functional
Procedure, shortened: (§2)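 Modified microplate Alamar Blue assay (MABA). Inoculum came from a log-phase culture matched to McFarland 1, diluted 1:50 in Middlebrook 7H9 to 6 × 10^6 CFU/mL, and prepared just before inoculation.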

[3] = tested on: Mycobacterium tuberculosis; assay: Antimycobacterial activity against drug-sensitive Mycobacterium tuberculosis CIBIN 687 isolates; assay type: functional; procedure, shortened: as §2
[4] = Toxicity against non-adherent human PBMC; assay type: cell-based; procedure, shortened: as §1
[5] = tested on: Mycobacterium tuberculosis; assay: Antimycobacterial activity against drug-sensitive Mycobacterium tuberculosis CIBIN 650 isolates; assay type: functional; procedure, shortened: as §2
PBMC = assay: Survival of adherent human PBMC at 100 ug/mL; assay type: functional; conditions: read-out: Survival
Procedure, shortened: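 PBMC came from one healthy volunteer, isolated at room temperature, and were plated at 1 × 10^6 cells/mL in RPMI 1640 + 10% FBS. Compound was added in quintuplicate and incubated 24 h. Both fractions were pelleted at 600g for 5 min.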

| Compound | IC50 [1] [µg/mL] | IC50 (Vero) [µM] | MIC [2] [µM] | MIC [3] [µM] | IC50 [4] [µg/mL] | MIC [5] [µM] | viability at 100 µg/mL (PBMC) [%] |
| --- | --- | --- | --- | --- | --- | --- | --- |
| CCCCCCCCCCCCCCCCCc1nnc(-c2ccncc2)o1 | 312 (≈ 810 µM) | 86.7 | 0.65 (≈ 0.251 µg/mL) | 0.65 (≈ 0.251 µg/mL) | 45.4 (≈ 118 µM) | 0.16 (≈ 0.0617 µg/mL) |  |
| CC[C@@H](CO)NCCN[C@@H](CC)CO [ETHAMBUTOL] |  | > 100 | 9.8 (≈ 2 µg/mL) |  |  |  |  |
| ClCc1nnc(-c2ccncc2)o1 |  | 64.6 | 41 (≈ 8.03 µg/mL) | 41 (≈ 8.03 µg/mL) |  | 41 (≈ 8.03 µg/mL) |  |
| CN[C@@H]1[C@H](O[C@H]2[C@H](O[C@H]3[C@H](O)[C@@H](O)[C@H](N=C(N)N)[C@@H](O)[C@@H]3N=C(N)N)O[C@@H](C)[C@]2(O)C=O)O[C@@H](CO)[C@H](O)[C@H]1O (stereo in doubt) [STREPTOMYCIN] |  | > 100 | 0.86 (≈ 0.5 µg/mL) |  |  | 0.1 (≈ 0.0582 µg/mL) |  |
| NNC(=O)c1ccncc1 [ISONIAZID] | > 100 | 39.8 | 0.44 (≈ 0.0603 µg/mL) | 0.91 (≈ 0.125 µg/mL) | 87.1 (≈ 635 µM) | 0.91 (≈ 0.125 µg/mL) | > 95 |
| c1ccc(-c2nnc(-c3ccncc3)o2)cc1 |  | 67.8 | 8.97 (≈ 2 µg/mL) | 4.48 (≈ 1 µg/mL) |  | 8.97 (≈ 2 µg/mL) |  |
| O=[N+]([O-])c1cc(-c2nnc(-c3ccncc3)o2)cc([N+](=O)[O-])c1 |  | 77.1 | 25.5 (≈ 8 µg/mL) | 6.39 (≈ 2 µg/mL) |  | 25.5 (≈ 8 µg/mL) |  |
| c1cc(-c2nnc(-c3ccncc3)o2)ccn1 |  | 92.4 | 8.93 (≈ 2 µg/mL) | 4.46 (≈ 1 µg/mL) |  | 8.93 (≈ 2 µg/mL) |  |
| COc1cc(-c2nnc(-c3ccncc3)o2)cc(OC)c1OC |  | 250 | 14.1 (≈ 4.42 µg/mL) | 3.53 (≈ 1.11 µg/mL) |  | 7.06 (≈ 2.21 µg/mL) |  |
| O=[N+]([O-])c1ccc(-c2nnc(-c3ccncc3)o2)cc1 |  |  | 29.9 (≈ 8.01 µg/mL) | 29.9 (≈ 8.01 µg/mL) |  | 29.9 (≈ 8.01 µg/mL) |  |
| CN(C)c1ccc(-c2nnc(-c3ccncc3)o2)cc1 |  | 50.4 | 3.76 (≈ 1 µg/mL) | 3.76 (≈ 1 µg/mL) |  | 30 (≈ 8 µg/mL) |  |
| CO[C@H]1/C=C/O[C@@]2(C)Oc3c(C)c(O)c4c(O)c(c(/C=N/N5CCN(C)CC5)c(O)c4c3C2=O)NC(=O)/C(C)=C\C=C\[C@H](C)[C@H](O)[C@@H](C)[C@@H](O)[C@@H](C)[C@H](OC(C)=O)[C@@H]1C [RIFAMPIN] |  | > 100 | 0.07 (≈ 0.0576 µg/mL) |  |  |  |  |
| CCCCCCCCCCCCCCCc1nnc(-c2ccncc2)o1 | 125 (≈ 350 µM) | 95.5 | 0.35 (≈ 0.125 µg/mL) | 0.7 (≈ 0.25 µg/mL) | 15.8 (≈ 44.3 µM) | 0.09 (≈ 0.0322 µg/mL) |  |
| Cc1nnc(-c2ccncc2)o1 |  |  | 49.7 (≈ 8.01 µg/mL) | 6.21 (≈ 1 µg/mL) |  | 49.7 (≈ 8.01 µg/mL) |  |
| FC(F)(F)c1nnc(-c2ccncc2)o1 |  |  | 37.2 (≈ 8.01 µg/mL) | 37.2 (≈ 8.01 µg/mL) |  | 37.2 (≈ 8.01 µg/mL) |  |
| O=[N+]([O-])c1ccccc1-c1nnc(-c2ccncc2)o1 |  | 32.4 | 7.46 (≈ 2 µg/mL) | 3.73 (≈ 1 µg/mL) |  | 7.46 (≈ 2 µg/mL) |  |

— ChEMBL document CHEMBL1143736, “Synthesis and antimycobacterial activity of 4-(5-substituted-1,3,4-oxadiazol-2-yl)pyridines” (Bioorg Med Chem, 2007)
